Measured values gathered from unrelated publications.
Lines come from different studies, so protocols differ.
Target: 5-hydroxytryptamine receptor 1A (HTR1A, Homo sapiens, UniProt P08908)
One construct used (P08908 1-422): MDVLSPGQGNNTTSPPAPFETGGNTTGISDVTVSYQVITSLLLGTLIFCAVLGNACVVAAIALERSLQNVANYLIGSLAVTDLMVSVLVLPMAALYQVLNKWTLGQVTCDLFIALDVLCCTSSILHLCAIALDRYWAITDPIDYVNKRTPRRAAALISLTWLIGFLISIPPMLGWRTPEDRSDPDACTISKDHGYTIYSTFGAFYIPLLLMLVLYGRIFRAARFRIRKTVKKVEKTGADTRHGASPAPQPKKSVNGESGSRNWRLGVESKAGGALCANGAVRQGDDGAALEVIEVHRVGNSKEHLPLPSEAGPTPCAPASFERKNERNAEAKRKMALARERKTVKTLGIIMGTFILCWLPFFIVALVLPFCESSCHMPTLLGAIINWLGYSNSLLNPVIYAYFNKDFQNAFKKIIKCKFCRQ

| SMILES | observed | mode | technique | measurement | result |
| --- | --- | --- | --- | --- | --- |
| CN(C)CCc1c[nH]c2cccc(O)c12 | ligand displacement |  | radioligand | Ki | 84 nM |
| CCCCCNC(=N)N/N=C/c1c[nH]c2ccc(OC)cc12 | ligand displacement |  | radioligand | IC50 | 143 nM |
| CN1C[C@@H](CO)C=C2c3cccc4[nH]cc(c34)C[C@H]21 | ligand displacement |  | radioligand | IC50 | 2.3 nM |
| COCCCN1CCN(c2ccccc2OC)CC1 | cell-free assay |  |  | Ki | 110 nM |
| CC(CCc1ccccc1)NC(C)C(O)c1ccc(O)cc1 (stereo not drawn) | calcium signal | antagonist |  | IC50 | 11800 nM |
| NCCc1c[nH]c2cccc(O)c12 | ligand displacement |  | radioligand | Ki | 44 nM |
| CC[C@@H](CO)NC(=O)[C@@H]1C=C2c3cccc4c3c(cn4C)C[C@H]2N(C)C1 | cell-free assay |  |  | Ki | 70 nM |
| NCCc1c[nH]c2cc(F)ccc12 | ligand displacement |  | radioligand | Ki | 267 nM |
| C[C@H](N)Cn1ncc2ccc3c(c21)CCCO3 | cell-free assay |  | radioligand | Ki | 294 nM |
